High-throughput results deposited in PubChem by Sanford-Burnham Center for Chemical Genomics.
SKN-1 block – C. elegans SKN-1 inhibition. inhibition, % at 21.8 µM. C. elegans VP596 Pgst-4::GFP/RFP ratio, acrylamide-induced, 24 h. actives 0.49% (n = 360,000);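 active = interference check ratio from 0.5 to 1.5 plus GFP to RFP signal ratio inhibition reaching or exceeding a fixed threshold, cut at about 30% in these data, passing the limit was not always enough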
SUMO1 PPI mod – alters human SUMO1 binding to SIM partners. P63165. SUMO1 binding to a labelled peptide, TR-FRET, 1 h. inhibition, % at 20 µM. actives 0.33% (n = 360,000). AID 602429; in the data active = inhibition above about 37%
Rpn11 inh – blocks the human proteasome subunit Rpn11 | O00487 | human 26S proteasome, Ub4-pepOG fluorescence polarization; 20S core pre-blocked with epoxomicin | inhibition, % at 20 µM | actives 0.59% (n = 360,000);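 active = inhibition at 20 µM, scaled to each plate's controls, above about 33%, limit read from the data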
CSN deneddyl inh – blocks human CSN-mediated cullin deneddylation; Purified CSN, SCF-Nedd8-OG deneddylation, fluorescence polarization; Q92905; AID 651999; inhibition, % at 12.5 µM; actives 0.38% (n = 360,000);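 active = pattern-corrected inhibition above about 35%, with an unprinted fluorescence ratio check between 0.5 and 1.5, limit read from the data, passing the limit was not always enough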;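 note: 0% = enzyme with substrate and 100% = substrate without enzyme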
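Assay system: Purified human Csn5 enzyme expressed in HEK293T cells | Amount: Enzyme 0.24 nM | Measured by: Fluorescence polarization readout | Medium: Tris/NaCl/DTT buffer, pH 7.5 | Compound dosing: One concentration, 12.5 µM, 0.25% DMSO | Times: 90 min incubation of compound, enzyme and substrate at room temperature | Control set: no-enzyme wells high, enzyme-with-substrate wells low | Read-out: % inhibition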
DNMT1 block – blocks human DNA methyltransferase DNMT1 | P26358 | DNMT1 molecular beacon, Hinp1I cleavage, fluorescence | inhibition (reported as % activation of signal), % at 10 µM | actives 0.83% (n = 360,000); in the data active = inhibition above about 50%
MT1-MMP act inh – MT1-MMP (human) activation inhibition. actives 0.061% (n = 360,000). P50281. AID 651647. HT1080 RFP-PRO-GFP cells, GFP/RFP ratio fluorescence, overnight; percent of plate control window, DMSO zero. GFP/RFP ratio change, % at 20 µM;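 active = GFP/RFP ratio change of at least 30% with cell ATP level not reduced by more than half and red fluorescence within 50% of control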
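Test system: HT1080 RFP-PRO-GFP cells; Benchmarks: DMSO and RFP-L50D-GFP cell wells; Timing: cells overnight before dosing, compound overnight, 37 °C, 5% CO2; Compound: one 20 µM compound dose with 1% DMSO; Read-out: GFP/RFP fluorescence ratio.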
Beacon interf DR – shows spectral interference in the DNMT1 beacon assay; 200 tested, under 10 active; AID 602382; molecular beacon fluorescence, spectral interference counter-screen; IC50, µM; shares compounds with DNMT1 block; call rule not given here
DNMT1 confirm – DNMT1 inhibition confirmation, single concentration. DNMT1 molecular beacon HinP1I cleavage, fluorescence. actives 8% (n = 2,300). inhibition, % at 10 µM. shares compounds with DNMT1 block;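 active = average inhibition of at least 30% in the single-concentration confirmation test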
Beacon interf – shows spectral interference in the DNMT1 beacon assay. shares compounds with DNMT1 block. DNMT1 molecular beacon spectral interference counterscreen, fluorescence 485/520. activation (fluorescence interference), % at 10 µM. actives 1% (n = 2,300). AID 602387;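 active = activation of at least 30% at 10 µM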;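 note: DNMT1 catalytic domain with a HinP1I cleavage step and a FAM/dabcyl DNA beacon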
Active calls of the source: *; nt = no result given. Only some compounds are listed: those with a hit (about 2.3% of all), similar ones and a draw of the others.

SMILES	SKN-1 block	SUMO1 PPI mod	Rpn11 inh	CSN deneddyl inh	DNMT1 block	MT1-MMP act inh	DNMT1 confirm	Beacon interf	others
NS(=O)(=O)c1ccc(-c2ccc(/C=N/NC(=O)c3ccccc3O)o2)cc1	3.5	-21.7	7.3	-1.9	11.4	-2.8	nt	nt
C[C@@H]1CCCCO[C@H](CN(C)C(=O)Nc2ccc3c(c2)OCO3)[C@@H](C)CN([C@H](C)CO)C(=O)c2cc(NS(=O)(=O)c3ccc(F)cc3)ccc2O1	-8.5	-1.6	-1.2	1.9	1.4	1.1	nt	nt
COc1ccc(C(NC(=O)C2CCN(CCOc3ccc(Cl)cc3)CC2)c2cccs2)cc1 (stereo not drawn)	9.1	0.5	5.3	3.6	-0.2	2.0	nt	nt
O=C1c2ccccc2C(=O)c2c1cccc2N1CCCC1	30.6	-18.2	-2.6	-14.7	-9.9	24.9	nt	nt
Cc1nc2ccccc2n1CC(=O)NCc1ccccc1	1.4	-2.0	-0.9	4.5	-0.9	0.9	nt	nt
CCn1c(C)c(C)c2cc(C(=O)NCCN3CCOCC3)ccc21	3.1	-2.5	14.2	1.7	0.0	8.6	nt	nt
O=C(/C=C(\c1ccccc1)n1cncn1)c1ccccc1	-1.3	-10.0	-5.5	-9.9	5.8	0.3	nt	nt
CCC(=O)N1CCC1(C)C(=O)Nc1cc(-c2ccccc2)nn1C (stereo not drawn)	1.2	4.7	-5.0	-1.6	-4.2	2.1	nt	nt
COc1ccc(-c2csc(C(C)(O)c3ccc(OC)cc3)n2)cc1 (stereo not drawn)	17.2	0.6	-2.0	-1.6	0.1	-4.1	nt	nt
CC1(C(=O)NS(=O)(=O)Cc2cccc(Cl)c2)CCN1C(=O)c1ccc(C2CCCCC2)cc1 (stereo not drawn)	20.2	5.0	-3.1	-1.8	78.2*	1.2	4.0	2.9
CN(CC(=O)Nc1cccc(F)c1)C(=O)c1cc(-c2ccco2)nc2ccccc12	-1.3	10.6	29.2	54.5*	86.6*	-7.8	9.2	-0.2
Cn1cncc1C#Cc1ccc2cc(C(C)(C)O)oc(=O)c2c1	14.0	-28.3	4.4	4.2	-3.6	2.2	nt	nt
CCc1ccccc1NC(=O)CSc1ccsc1[N+](=O)[O-]	-8.5	-14.7	-10.8	5.2	53.0*	-5.9	4.9	1.9
COc1ccccc1NC(=O)CCc1nnc2ccc(N3CCCCC3)nn12	21.3	-2.8	-8.6	-1.9	-0.5	-1.7	nt	nt
Nc1nc(SCC(=O)N2N=C3/C(=C/c4ccco4)CCCC3C2c2ccco2)n[nH]1 (stereo not drawn)	21.2	-0.6	2.7	30.2	16.6	-1.0	nt	nt
Cc1ccc(C=C2C(=O)c3ccccc3C2=O)o1	25.9	-13.0	13.3	5.7	69.7*	14.6	2.6	2.0
CC(=O)Nc1ccc2c(COC(=O)CC3Sc4ccccc4NC3=O)cc(=O)oc2c1 (stereo not drawn)	-7.0	2.1	19.1	15.4	60.2*	2.9	10.2	3.5
Nc1ccc2c3c(cccc13)C(=O)N(c1ccccc1)C2=O	-17.9	-50.3	-158.5	-100.6	59.7*	-122.3	145.6*	115.1*
O=S(=O)(c1cc(O)ccc1O)c1cccc2c(S(=O)(=O)c3cc(O)ccc3O)cccc12	6.9	58.1*	30.4	48.5	95.4*	3.0	83.2*	3.3	Beacon interf DR=>99
COc1ccc(CC(=O)Nc2ccc(-c3noc(-c4cccc(OC)c4)n3)cc2)cc1	0.9	-3.8	6.6	11.9	60.7*	6.3	0.9	0.6
C=CCC[C@@H](Cc1ccc(F)cc1)C(=O)O[C@H](CNC(=O)[C@@H](CC=C)CC(=O)N[C@H](CO)Cc1ccccc1)c1ccccc1	9.9	0.3	-0.2	5.7	83.0*	-1.3	0.3	3.3
NCCCC[C@@H]1NC(=O)c2cc([N+](=O)[O-])cc(F)c2NCCCC[C@@H](C(N)=O)NC(=O)CNC1=O	13.7	-99.4	-2.5	-1.9	103.8*	-1.2	8.2	8.3
CC1(C(=O)NS(=O)(=O)C2CC2)CCN(C(=O)c2cccc(Cl)c2)C1 (stereo not drawn)	19.1	2.0	-6.0	-2.6	-0.3	-4.8	nt	nt
